Laboratory results published in ChEMBL document CHEMBL1145336, “1-aryl-3-(4-pyridine-2-ylpiperazin-1-yl)propan-1-one oximes as potent dopamine D4 receptor agonists for the treatment of erectile dysfunction” (J Med Chem, 2006).

Assays:
D(4) dopamine receptor [1] = target: T1, D(4) dopamine receptor (Homo sapiens, UniProt P21917); experiment: Activity at human recombinant D4.4 receptor expressed in HEK293 cells by FLIPR assay; assay type: functional, cell-based
T1 sequence (P21917 whole entry): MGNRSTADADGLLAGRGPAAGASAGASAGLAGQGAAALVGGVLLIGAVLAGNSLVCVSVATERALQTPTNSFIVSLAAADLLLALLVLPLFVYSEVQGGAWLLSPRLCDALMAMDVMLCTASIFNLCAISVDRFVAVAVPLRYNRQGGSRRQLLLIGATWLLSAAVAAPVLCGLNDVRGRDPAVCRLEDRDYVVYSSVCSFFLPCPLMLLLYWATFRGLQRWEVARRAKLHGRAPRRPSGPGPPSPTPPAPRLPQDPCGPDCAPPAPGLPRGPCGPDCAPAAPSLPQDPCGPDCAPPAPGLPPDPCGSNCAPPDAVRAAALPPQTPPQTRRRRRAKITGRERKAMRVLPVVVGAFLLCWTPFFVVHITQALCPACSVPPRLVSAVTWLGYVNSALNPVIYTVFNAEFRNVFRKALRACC

D(2) dopamine receptor [2] = target: T2, D(2) dopamine receptor (Homo sapiens, UniProt P14416); experiment: Antagonist activity at human recombinant D2 receptor expressed in HEK293 cells by FLIPR assay; assay type: functional, cell-based
D(2) dopamine receptor [3] = target: T2, D(2) dopamine receptor; experiment: Agonist activity at human recombinant D2 receptor expressed in HEK293 cells by FLIPR assay; assay type: functional, cell-based
Method in brief: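 Calcium flux (FLIPR) in HEK-293 cells coexpressing recombinant human D2L with chimeric Gqo5. Efficacy is the maximal response relative to 10 µM dopamine (100%). EC50 is the concentration giving half-maximal stimulation. Values are means (SEM, n ≥ 3).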

[4] = target: D(4) dopamine receptor (Homo sapiens) (UniProt P21917); experiment: Agonist activity at human recombinant D4.4 receptor expressed in HEK293 cells by FLIPR assay relative to dopamine
D(4) dopamine receptor [5] = target: T1, D(4) dopamine receptor; experiment: Displacement of [3H]A-369508 from human recombinant D4.4 receptor expressed in HEK293 cell membrane; assay type: cell membranes
Method in brief: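 Competition binding against the D4-selective agonist radioligand [3H]-A-369508, using membranes from HEK-293 cells engineered to express human D4.4. Mean values (SEM, n ≥ 4).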

D(2) dopamine receptor [6] = target: T2, D(2) dopamine receptor; experiment: Displacement of [125I]PIPAT from human recombinant D2L receptor expressed in HEK293 cells
Rattus norvegicus [7] = experiment: Activity against penile erection in Wistar rat at 0.3 umol/kg, sc; assay type: functional
Method in brief: (§1)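 Male Wistar rats, dosed subcutaneously, were weighed and adapted to a red-lit testing room for 60 min; experiments ran between 9:00 a.m. and 3:00 p.m. Erections were counted by direct observation for 60 min after dosing. The share of animals with one or more erections was reported as incidence (percent), n = 8-30 rats.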

[8] = Bioavailability in rat at 1 mg/kg, po; assay type: ADME, organism-based; conditions: in vivo
Method in brief: (§2)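 Pharmacokinetics in rat and dog after a 1 mg/kg dose given subcutaneously or orally. Oral bioavailability (F, %), volume of distribution (Vβ, L/kg) and half-life (T1/2, h) were determined.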

[9] = Bioavailability in rat at 1 mg/kg, sc; assay type: ADME, organism-based; conditions: in vivo; method in brief: as §2
[10] = Half life in rat at 1 mg/kg, sc; assay type: ADME, organism-based; design: dose 1 mg/kg, route subcutaneous; conditions: in vivo; method in brief: as §2
Rattus norvegicus [11] = experiment: Volume of distribution in rat at 1 mg/kg, sc; assay type: ADME, organism-based; design: dose 1 mg/kg, route subcutaneous; conditions: in vivo; method in brief: as §2
Canis familiaris = experiment: Volume of distribution in dog at 1 mg/kg, sc; assay type: ADME, organism-based, Canis lupus familiaris; design: dose 1 mg/kg, route subcutaneous; conditions: in vivo; method in brief: as §2
[12] = Bioavailability in dog at 1 mg/kg, po; assay type: ADME, organism-based, Canis lupus familiaris; conditions: in vivo; method in brief: as §2
Rattus norvegicus [13] = experiment: Activity against penile erection in Wistar rat at 0.1 umol/kg, sc; assay type: functional; method in brief: as §1

T2 sequence (P14416 whole entry): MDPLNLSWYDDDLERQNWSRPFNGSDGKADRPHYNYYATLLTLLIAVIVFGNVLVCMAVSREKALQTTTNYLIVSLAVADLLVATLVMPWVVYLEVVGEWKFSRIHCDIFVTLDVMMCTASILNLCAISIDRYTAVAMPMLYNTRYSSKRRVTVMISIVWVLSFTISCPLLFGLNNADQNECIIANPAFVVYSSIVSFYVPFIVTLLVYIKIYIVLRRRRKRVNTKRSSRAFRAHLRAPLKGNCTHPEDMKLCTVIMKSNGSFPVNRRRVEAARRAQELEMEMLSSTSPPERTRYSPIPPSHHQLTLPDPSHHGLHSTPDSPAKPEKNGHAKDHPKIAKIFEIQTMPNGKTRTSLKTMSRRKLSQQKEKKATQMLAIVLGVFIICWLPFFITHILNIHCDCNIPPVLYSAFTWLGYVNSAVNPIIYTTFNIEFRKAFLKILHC

## CO/N=C(/CCCN1CCN(c2ccccn2)CC1)c1ccc(F)cc1
D(4) dopamine receptor [1]
  EC50: 33.5 nM
D(2) dopamine receptor [2]
  IC50: > 10 µM
D(2) dopamine receptor [3]
  EC50: 0.366 µM
[4]
  Efficacy: 65%

## CO/N=C(/c1ccc(Cl)cc1)C(C)CN1CCN(c2ccccn2)CC1 (stereo not given)
D(4) dopamine receptor [1]
  EC50: 459 nM
D(4) dopamine receptor [5]
  Ki: 346 nM
D(2) dopamine receptor [2]
  IC50: > 10 µM
D(2) dopamine receptor [3]
  EC50: > 10 µM
D(2) dopamine receptor [6]
  Ki: 146 nM

## CCO/N=C(\CCN1CCN(c2ccccn2)CC1)c1ccccc1
D(4) dopamine receptor [1]
  EC50: 28.5 nM
D(4) dopamine receptor [5]
  Ki: 38 nM
Rattus norvegicus [7]
  Activity: 55%
D(2) dopamine receptor [2]
  IC50: > 10 µM
D(2) dopamine receptor [3]
  EC50: > 10 µM
D(2) dopamine receptor [6]
  Ki: 128 nM

## CO/N=C(/CCN1CCC(c2ccccn2)CC1)c1ccc(Cl)cc1
D(4) dopamine receptor [1]
  EC50: > 10000 nM
D(4) dopamine receptor [5]
  Ki: 90 nM
D(2) dopamine receptor [2]
  IC50: > 10 µM
D(2) dopamine receptor [3]
  EC50: > 10 µM
D(2) dopamine receptor [6]
  Ki: 19.4 nM

## CO/N=C(\CN1CCN(c2ccccn2)CC1)c1ccc(F)cc1
D(4) dopamine receptor [1]
  EC50: 43.8 nM
D(4) dopamine receptor [5]
  Ki: 2050 nM
Rattus norvegicus [7]
  Activity: 77%
D(2) dopamine receptor [2]
  IC50: > 10 µM
D(2) dopamine receptor [3]
  EC50: > 10 µM
D(2) dopamine receptor [6]
  Ki: 2530 nM

## CO/N=C(\CCN1CCN(c2ccccn2)CC1)c1cccc(C)c1
D(4) dopamine receptor [1]
  EC50: 27.6 nM
D(4) dopamine receptor [5]
  Ki: 8 nM
D(2) dopamine receptor [2]
  IC50: > 10 µM
D(2) dopamine receptor [3]
  EC50: > 10 µM
D(2) dopamine receptor [6]
  Ki: 68.4 nM

## CO/N=C(/CCN1CCN(c2ccccn2)CC1)c1cc(F)cc(F)c1
D(4) dopamine receptor [1]
  EC50: 46.7 nM
D(4) dopamine receptor [5]
  Ki: 6.3 nM
D(2) dopamine receptor [2]
  IC50: > 10 µM
D(2) dopamine receptor [3]
  EC50: > 10 µM
D(2) dopamine receptor [6]
  Ki: 225 nM

## CO/N=C(/CCN1CCN(c2ccccn2)CC1)c1cccc(F)c1
D(4) dopamine receptor [1]
  EC50: 60.2 nM
D(4) dopamine receptor [5]
  Ki: 6.4 nM
D(2) dopamine receptor [2]
  IC50: > 10 µM
D(2) dopamine receptor [3]
  EC50: > 10 µM
D(2) dopamine receptor [6]
  Ki: 46.6 nM

## CO/N=C(\CCN1CCN(c2ccccn2)CC1C)c1ccc(Cl)cc1 (stereo not given)
D(4) dopamine receptor [1]
  EC50: 333 nM
D(4) dopamine receptor [5]
  Ki: 67.1 nM
D(2) dopamine receptor [2]
  IC50: > 10 µM
D(2) dopamine receptor [3]
  EC50: > 10 µM
D(2) dopamine receptor [6]
  Ki: 76.5 nM

## CO/N=C(\CCN1CCN(c2ccccn2)CC1)c1ccc(Cl)c(Cl)c1
D(4) dopamine receptor [1]
  EC50: 542 nM
D(4) dopamine receptor [5]
  Ki: 6.4 nM
Rattus norvegicus [7]
  Activity: 76%
D(2) dopamine receptor [2]
  IC50: > 10 µM
D(2) dopamine receptor [3]
  EC50: > 10 µM
D(2) dopamine receptor [6]
  Ki: 64.5 nM

## O/N=C(\CCN1CCN(c2ccccn2)CC1)c1ccccc1
D(4) dopamine receptor [1]
  EC50: 4.4 nM
D(4) dopamine receptor [5]
  Ki: 25.4 nM
Rattus norvegicus [7]
  Activity: 60%
[8]
  bioavailability: 0%
[9]
  bioavailability: 68.1%
[10]
  half-life: 48 min
Rattus norvegicus [11]
  Vbeta: 1 L/kg
Canis familiaris
  Vbeta: 1.8 L/kg
[12]
  bioavailability: 0%
D(2) dopamine receptor [2]
  IC50: > 10 µM
D(2) dopamine receptor [3]
  EC50: > 10 µM
D(2) dopamine receptor [6]
  Ki: 257 nM

## CO/N=C(\CCN1CCN(c2ccccn2)CC1)c1cccc(F)c1
D(4) dopamine receptor [1]
  EC50: 44.6 nM
D(4) dopamine receptor [5]
  Ki: 13.9 nM
D(2) dopamine receptor [2]
  IC50: > 10 µM
D(2) dopamine receptor [3]
  EC50: > 10 µM
D(2) dopamine receptor [6]
  Ki: 101 nM

## O/N=C(/CCN1CCN(c2ncccn2)CC1)c1ccccc1
D(4) dopamine receptor [1]
  EC50: 69 nM
D(2) dopamine receptor [2]
  IC50: > 10 µM
D(2) dopamine receptor [3]
  EC50: > 10 µM

## N#Cc1cccc(/C(CCN2CCN(c3ccccn3)CC2)=N/O)c1
D(4) dopamine receptor [1]
  EC50: 13.1 nM
D(2) dopamine receptor [2]
  IC50: > 10 µM
D(2) dopamine receptor [3]
  EC50: > 10 µM

## CO/N=C(/CCN1CCN(c2ccccn2)CC1)c1ccc(Cl)cc1
D(4) dopamine receptor [1]
  EC50: 56.6 nM
D(2) dopamine receptor [2]
  IC50: > 10 µM
D(2) dopamine receptor [3]
  EC50: > 10 µM

## CO/N=C(\c1ccc(Cl)cc1)C(O)CN1CCN(c2ccccn2)CC1 (stereo not given)
D(4) dopamine receptor [1]
  EC50: 46 nM
D(4) dopamine receptor [5]
  Ki: 113 nM
D(2) dopamine receptor [2]
  IC50: > 10 µM
D(2) dopamine receptor [3]
  EC50: > 10 µM
D(2) dopamine receptor [6]
  Ki: 995 nM

## CO/N=C(\CCN1CCN(c2ccccn2)CC1)c1ccccc1
D(4) dopamine receptor [1]
  EC50: 32 nM
D(4) dopamine receptor [5]
  Ki: 22.8 nM
Rattus norvegicus [13]
  Activity: 77%
D(2) dopamine receptor [2]
  IC50: > 10 µM
D(2) dopamine receptor [3]
  EC50: > 10 µM
D(2) dopamine receptor [6]
  Ki: 172 nM

## Cc1cccc(/C(CCN2CCN(c3ccccn3)CC2)=N/O)c1
D(4) dopamine receptor [1]
  EC50: 2.3 nM
D(2) dopamine receptor [2]
  IC50: > 10 µM
D(2) dopamine receptor [3]
  EC50: > 10 µM

## O/N=C(\CCN1CCN(c2ncccn2)CC1)c1ccccc1
D(4) dopamine receptor [1]
  EC50: 39.2 nM
D(2) dopamine receptor [2]
  IC50: > 10 µM
D(2) dopamine receptor [3]
  EC50: > 10 µM

## CO/N=C(/c1ccc(Cl)cc1)C(O)CN1CCN(c2ccccn2)CC1 (stereo not given)
D(4) dopamine receptor [1]
  EC50: 22.6 nM
D(4) dopamine receptor [5]
  Ki: 150 nM
D(2) dopamine receptor [2]
  IC50: > 10 µM
D(2) dopamine receptor [3]
  EC50: > 10 µM
D(2) dopamine receptor [6]
  Ki: 368 nM
